Assay type in all cases: functional
In assay [1] the test system is Mycobacterium tuberculosis. Kind of assay: Antitubercular activity against Multidrug-resistant Mycobacterium tuberculosis qcrB-T313A mutant assessed as bacterial growth inhibition incubated for 7 days by resazurin dye based assay. Particulars: time 7 day. Put shortly:
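MIC measured against a spontaneous mutant selected for resistance to 2-(quinolin-4-yloxy)acetamides, with a fully sequenced genome and a single qcrB change (ACC to GCC at nucleotide 937, T313A substitution).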

Assay [2] deals with Mycobacterium tuberculosis. The assay is described as follows: Antitubercular activity against Multidrug-resistant Mycobacterium tuberculosis clinical isolate PT12 assessed as bacterial growth inhibition incubated for 7 days by resazurin dye based assay. The note with it: PT12, 168 h, time 7 day. For orientation: Alamar Blue is a resazurin reagent that responds to reducing activity.

The test system of assay [3] is Mycobacterium tuberculosis. The assay is described as follows: Antitubercular activity against Multidrug-resistant Mycobacterium tuberculosis clinical isolate PT20 assessed as bacterial growth inhibition incubated for 7 days by resazurin dye based assay. Particulars: PT20, 168 h, time 7 day.
The subject of assay [4] is Mycobacterium tuberculosis. The assay is described as follows: Antitubercular activity against Multidrug-resistant Mycobacterium tuberculosis clinical isolate PT2 assessed as bacterial growth inhibition incubated for 7 days by resazurin dye based assay. The note with it: PT2, 168 h, time 7 day.

SMILES strings stand for the structures. Converted amounts (≈) assume the structure as drawn. A value given as a limit tells only on which side of the number the result lay.

Broadly, the MIC is the lowest concentration that inhibits growth of the organism. For `COc1ccc2nc(C)cc(OCC(=O)Nc3ccc(N4CCCCC4)cc3)c2c1`, the MIC is above 24.7 µM in assay [1], 0.19 µM (≈ 0.077 µg/mL) in assay [2], below 0.04 µM in assay [3] and below 0.04 µM in assay [4].

For `CCc1cc(OCC(=O)Nc2ccc(N3CCCCC3)cc2)c2cc(OC)ccc2n1`, the MIC in assay [1] was above 23.8 µM; in assay [2], 0.19 µM (≈ 0.0797 µg/mL); in assay [3], below 0.04 µM; in assay [4], below 0.04 µM.

Consider `CO[C@H]1/C=C/O[C@@]2(C)Oc3c(C)c(O)c4c(O)c(c(/C=N/N5CCN(C)CC5)c(O)c4c3C2=O)NC(=O)/C(C)=C\C=C\[C@H](C)[C@H](O)[C@@H](C)[C@@H](O)[C@@H](C)[C@H](OC(C)=O)[C@@H]1C` [RIFAMPIN], for which the MIC in assay [2], in assay [3] and in assay [4] was above 48.6 µM throughout.

In the case of `NNC(=O)c1ccncc1` [ISONIAZID], the figures for the MIC in assay [1] and in assay [2] were 2.3 µM (≈ 0.315 µg/mL) and 146 µM (≈ 20 µg/mL), respectively.

For the origin of these results see ChEMBL document CHEMBL5120974, “Antitubercular Activity of Novel 2-(Quinoline-4-yloxy)acetamides with Improved Drug-Like Properties” (ACS Med Chem Lett, 2022).
